ChEMBL document CHEMBL1806375, “Synthesis, molecular modeling and bio-evaluation of cycloalkyl fused 2-aminopyrimidines as antitubercular and antidiabetic agents” (Bioorg Med Chem Lett, 2011)
Converted amounts (≈) assume the structure as drawn.

Key:
[1] = system: Mycobacterium tuberculosis; assay: Antimycobacterial activity against Mycobacterium tuberculosis H37Rv after 30 days by agar microdilution method; type: functional
Outline: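 Virulent M. tuberculosis H37Rv strain tested by agar microdilution. Isoniazid and ethambutol served as reference drugs. Read-out is the MIC.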

[2] = molecular target: T1, Glycogen phosphorylase, liver form (Rattus norvegicus) (UniProt P09811); assay: Inhibition of Wistar rat liver glycogen phosphorylase at 100 uM after 30 mins
T1 sequence (whole entry): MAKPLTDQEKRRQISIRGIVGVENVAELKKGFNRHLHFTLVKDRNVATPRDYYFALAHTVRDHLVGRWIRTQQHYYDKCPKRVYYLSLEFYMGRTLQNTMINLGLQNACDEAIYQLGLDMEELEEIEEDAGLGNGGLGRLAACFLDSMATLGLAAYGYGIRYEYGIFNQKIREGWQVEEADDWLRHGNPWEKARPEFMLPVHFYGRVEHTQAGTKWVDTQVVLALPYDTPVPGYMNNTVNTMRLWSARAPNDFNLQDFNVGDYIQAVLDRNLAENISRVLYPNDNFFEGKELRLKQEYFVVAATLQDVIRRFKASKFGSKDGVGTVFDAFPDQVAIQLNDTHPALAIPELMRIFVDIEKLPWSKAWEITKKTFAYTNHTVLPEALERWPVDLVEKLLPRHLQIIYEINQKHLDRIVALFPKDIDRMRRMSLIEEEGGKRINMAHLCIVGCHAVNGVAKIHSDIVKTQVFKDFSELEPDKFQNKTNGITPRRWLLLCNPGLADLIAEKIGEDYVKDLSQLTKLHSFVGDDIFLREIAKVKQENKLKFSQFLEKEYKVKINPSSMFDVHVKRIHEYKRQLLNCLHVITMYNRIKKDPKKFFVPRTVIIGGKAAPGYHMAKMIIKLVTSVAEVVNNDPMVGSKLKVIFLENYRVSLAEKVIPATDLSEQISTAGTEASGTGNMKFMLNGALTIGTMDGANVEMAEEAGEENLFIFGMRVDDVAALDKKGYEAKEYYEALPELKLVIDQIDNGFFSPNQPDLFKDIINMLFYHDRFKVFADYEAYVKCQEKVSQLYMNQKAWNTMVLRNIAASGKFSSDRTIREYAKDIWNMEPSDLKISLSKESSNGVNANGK

Rattus norvegicus = organism: Rattus norvegicus; assay: Inhibition of albino rat intestine alpha-glucosidase using p-nitrophenyl-alpha-D-glucopyranoside as substrate at 100 uM
[3] = system: Mycobacterium tuberculosis; assay: Antimycobacterial activity against Mycobacterium tuberculosis H37Rv infected in mouse bone marrow macrophages assessed as intracellular growth inhibition after 4 days; type: functional
Vero = assay: Cytotoxicity against african green monkey Vero cells at 10 times MIC of Mycobacterium tuberculosis H37Rv after 24 hrs by MTS assay; type: cell-based; conditions: chlorocebus sabaeus
[4] = Cytotoxicity against mouse bone marrow macrophages at 10 times MIC after 48 hrs by MTS assay; type: cell-based; conditions: macrophage
[5] = system: Mycobacterium tuberculosis; assay: Antimycobacterial activity against Mycobacterium tuberculosis H37Rv infected in mouse bone marrow macrophages assessed as intracellular growth inhibition at 3.12 ug/ml after 4 days; type: functional; conditions: 96 h, read-out: GI

Row | SMILES | MIC [1] [µg/mL] | inhibition (Rattus norvegicus) [%] | further results
1 | Nc1nc2c(c(-c3ccc(Br)cc3)n1)CCC/C2=C\c1ccc(Br)cc1 | 12.5 (≈ 26.5 µM) | – | –
2 | Nc1nc2c(c(-c3ccc(Cl)cc3)n1)CCC/C2=C\c1ccc(Cl)cc1 | > 12.5 | – | –
3 | Nc1nc2c(c(-c3ccccc3)n1)CCC/C2=C\c1ccccc1 | 6.25 (≈ 19.9 µM) | – | inhibition [2]: -6.1%
4 | Nc1nc2c(c(-c3ccc(Cl)cc3)n1)CCCC/C2=C\c1ccc(Cl)cc1 | > 12.5 | 11.4 | –
5 | NNC(=O)c1ccncc1 [ISONIAZID] | 0.75 (≈ 5.47 µM) | – | growth inhibition (GI) [3]: >=99%
6 | Nc1nc2c(c(-c3ccc(OCc4ccccc4)cc3)n1)CCC/C2=C\c1ccc(OCc2ccccc2)cc1 | > 12.5 | – | inhibition [2]: -0.87%
7 | COc1ccc(/C=C2\CCCCc3c2nc(N)nc3-c2ccc(OC)c(OC)c2)cc1OC | 6.25 (≈ 14 µM) | -6.4 | –
8 | Nc1nc2c(c(-c3ccc(Br)cc3)n1)CCCC/C2=C\c1ccc(Br)cc1 | > 12.5 | -5.86 | –
9 | Nc1nc2c(c(-c3ccc(F)cc3)n1)CCC/C2=C\c1ccc(F)cc1 | 12.5 (≈ 35.8 µM) | – | –
10 | Nc1nc2c(c(-c3cccc4ccccc34)n1)CCC/C2=C\c1cccc2ccccc12 | 12.5 (≈ 30.2 µM) | 13.7 | inhibition [2]: 11.3%
11 | COc1ccc(/C=C2\CCCCc3c2nc(N)nc3-c2ccc(OC)cc2)cc1 | > 12.5 | – | –
12 | COc1cc(/C=C2\CCCCc3c2nc(N)nc3-c2cc(OC)c(OC)c(OC)c2)cc(OC)c1OC | > 12.5 | – | –
13 | Nc1nc2c(c(-c3ccc4ccccc4c3)n1)CCC/C2=C\c1ccc2ccccc2c1 | 6.25 (≈ 15.1 µM) | -6 | inhibition [2]: -5%
14 | Nc1nc2c(c(-c3ccccc3)n1)CCCC/C2=C\c1ccccc1 | > 12.5 | -0.07 | –
15 | COc1ccc(/C=C2\CCCc3c2nc(N)nc3-c2ccc(OC)c(OC)c2)cc1OC | > 12.5 | – | –
16 | CC[C@@H](CO)NCCN[C@@H](CC)CO [ETHAMBUTOL] | 3.25 (≈ 15.9 µM) | – | –
17 | COc1ccc(/C=C2\CCCc3c2nc(N)nc3-c2ccc(OC)cc2)cc1 | > 12.5 | – | inhibition [2]: -10%
18 | Nc1nc(Cc2ccco2)c2c(n1)/C(=C/Cc1ccco1)CCC2 | > 12.5 | – | –
19 | COc1cc(/C=C2\CCCc3c2nc(N)nc3-c2cc(OC)c(OC)c(OC)c2)cc(OC)c1OC | > 12.5 | – | –
20 | Nc1nc2c(c(-c3cccc4ccccc34)n1)CCCC/C2=C\c1cccc2ccccc12 | > 12.5 | – | –
21 | Nc1nc(Cc2ccco2)c2c(n1)/C(=C/Cc1ccco1)CCCC2 | > 12.5 | -4.87 | inhibition [2]: 34.3%
22 | Nc1nc2c(c(-c3ccc4ccccc4c3)n1)CCCC/C2=C\c1ccc2ccccc2c1 | 3.12 (≈ 7.3 µM) | – | Activity (Vero): Non-toxic; Activity [4]: Non-toxic; inhibition of growth at 3.12 µg/mL [5]: 58%
